Experimental data taken from ChEMBL document CHEMBL2069207, “Polyhydroxylated steroidal glycosides from Paris polyphylla” (J Nat Prod, 2012).
pIC50: −log10 of the molar value. The source made the active and inactive calls. The rule behind the calls is not given here.

System: CCRF-CEM
Experiment: Cytotoxicity against human CCRF-CEM cells at 100 uM by XTT assay
Type: functional, cell-based
Procedure, shortened: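 Human CCRF-CEM leukemia cells; single fixed concentration of 100 μM. Proliferation inhibition was read by XTT assay and expressed as inhibition rate. Viability was referenced to an equivalent DMSO concentration as negative control. Doxorubicin served as positive control.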

Row | SMILES | Activity
1 | CC1=CO[C@@]2(O[C@H]3C[C@H]4[C@@H]5CC=C6C[C@@H](O)C[C@@H](O[C@@H]7O[C@H](CO)[C@@H](O)[C@H](O[C@@H]8OC[C@@H](O)[C@H](O)[C@H]8O)[C@H]7O[C@@H]7O[C@@H](C)[C@H](O)[C@@H](O)[C@H]7O)[C@]6(C)[C@H]5CC[C@]4(C)[C@H]3[C@@H]2CO)[C@@H](O)[C@H]1O[C@@H]1O[C@H](C)[C@H](O)[C@H](O)[C@H]1O | inactive
2 | CC1=CO[C@@]2(O[C@H]3C[C@H]4[C@@H]5CC=C6C[C@@H](O)C[C@@H](O[C@@H]7O[C@H](CO)[C@@H](O)[C@H](O[C@@H]8OC[C@@H](O)[C@H](O)[C@H]8O)[C@H]7O[C@@H]7O[C@@H](C)[C@H](O)[C@@H](O)[C@H]7O)[C@]6(C)[C@H]5CC[C@]4(C)[C@H]3[C@@H]2CO[C@@H]2O[C@H](CO)[C@H](O)[C@H](O)[C@H]2O)[C@@H](O)[C@H]1O[C@@H]1O[C@H](C)[C@H](O)[C@H](O)[C@H]1O | inactive
3 | C=C1CO[C@@]2(O[C@H]3C[C@H]4[C@@H]5CC=C6C[C@@H](O)C[C@@H](O[C@@H]7O[C@H](CO)[C@@H](O)[C@H](O[C@@H]8OC[C@@H](O)[C@H](O)[C@H]8O)[C@H]7O[C@@H]7O[C@@H](C)[C@H](O)[C@@H](O)[C@H]7O)[C@]6(C)[C@H]5CC[C@]4(C)[C@H]3[C@@H]2CO[C@@H]2O[C@H](CO)[C@H](O)[C@H](O)[C@H]2O)[C@@H](O)[C@H]1O[C@@H]1O[C@H](C)[C@H](O)[C@H](O)[C@H]1O | inactive
4 | C[C@@H]1O[C@@H](O[C@H]2[C@H](O[C@@H]3C[C@H](O)CC4=CC[C@H]5[C@@H]6C[C@@H]7O[C@@]8(OC[C@H](C)[C@H](O[C@@H]9O[C@H](C)[C@H](O)[C@H](O)[C@H]9O)[C@@H]8O)[C@@H](CO)[C@@H]7[C@@]6(C)CC[C@@H]5[C@]43C)O[C@H](CO)[C@@H](O)[C@@H]2O[C@@H]2OC[C@@H](O)[C@H](O)[C@H]2O)[C@H](O)[C@H](O)[C@H]1O | inactive
5 | CC(C)(O)C(O)CC[C@](C)(O)[C@H]1CC[C@@]2(O)C3=CC(=O)[C@@H]4C[C@@H](O)[C@@H](O)C[C@]4(C)[C@H]3CC[C@]12C (some centres not stated) | inactive
6 | CC(C)(O)CC[C@@H](O)[C@](C)(O)[C@H]1CC[C@@]2(O)C3=CC(=O)[C@@H]4C[C@@H](O)[C@@H](O)C[C@]4(C)[C@H]3CC[C@]12C | inactive

System: CCRF-CEM
Experiment: Cytotoxicity against human CCRF-CEM cells by XTT assay
Type: functional, cell-based
Procedure, shortened: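 CCRF-CEM human leukemia cells were exposed to 0.001 to 100 μM to build dose–response curves, read by XTT proliferation assay. IC50 was taken from the curves. Only agents giving at least 80% inhibition in a 100 μM screen were taken forward. An equivalent DMSO concentration was the negative control and viability reference, and doxorubicin was the positive control.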

Row | SMILES | pIC50
7 | C[C@H](CC[C@@]1(O)O[C@H]2C[C@H]3[C@@H]4CC=C5C[C@@H](O[C@@H]6O[C@H](CO)[C@@H](O[C@@H]7O[C@@H](CO)[C@H](O)[C@H]7O)[C@H](O)[C@H]6O[C@@H]6O[C@@H](C)[C@H](O)[C@@H](O)[C@H]6O)CC[C@]5(C)[C@H]4CC[C@]3(C)[C@@]2(O)[C@@H]1C)CO[C@@H]1O[C@H](CO)[C@@H](O)[C@H](O)[C@H]1O [PARISYUNNANOSIDE A] | 5.18
8 | C[C@H](CCC1(O)OC2CC3C4CC=C5C[C@@H](O[C@@H]6O[C@H](CO)C(O[C@@H]7O[C@@H](CO)[C@H](O)[C@H]7O)[C@@H](O)[C@H]6O[C@@H]6O[C@@H](C)[C@H](O)[C@@H](O)[C@H]6O)CC[C@]5(C)C4CC[C@]3(C)C2[C@@H]1C)CO[C@@H]1O[C@H](CO)[C@@H](O)[C@H](O)[C@H]1O (some centres not stated) [PARISAPONIN I] | 5.91
9 | COc1cccc2c1C(=O)c1c(O)c3c(c(O)c1C2=O)C[C@@](O)(C(=O)CO)C[C@@H]3O[C@H]1C[C@H](N)[C@H](O)[C@H](C)O1 [DOXORUBICIN] | 5.67
10 | CC1=C(CC[C@@H](C)CO[C@@H]2O[C@H](CO)[C@@H](O)[C@H](O)[C@H]2O)O[C@H]2C[C@H]3[C@@H]4CC=C5C[C@@H](O[C@@H]6O[C@H](CO)[C@@H](O[C@@H]7O[C@@H](C)[C@H](O[C@@H]8O[C@@H](C)[C@H](O)[C@@H](O)[C@H]8O)[C@@H](O)[C@H]7O)[C@H](O)[C@H]6O[C@@H]6O[C@@H](C)[C@H](O)[C@@H](O)[C@H]6O)CC[C@]5(C)[C@H]4CC[C@]3(C)[C@@H]12 | 5.19
11 | C[C@H](CC[C@@]1(O)O[C@H]2C[C@H]3[C@@H]4CC=C5C[C@@H](O[C@@H]6O[C@H](CO)[C@@H](O)[C@H](O[C@@H]7O[C@H](CO)[C@@H](O)[C@H](O)[C@H]7O)[C@H]6O[C@@H]6O[C@@H](C)[C@H](O)[C@@H](O)[C@H]6O)CC[C@]5(C)[C@H]4CC[C@]3(C)[C@H]2[C@@H]1C)CO[C@@H]1O[C@H](CO)[C@@H](O)[C@H](O)[C@H]1O | 5.75
12 | C[C@H](CC[C@@]1(O)O[C@H]2C[C@H]3[C@@H]4CC=C5C[C@@H](O[C@@H]6O[C@H](CO)[C@@H](O[C@@H]7O[C@@H](C)[C@H](O[C@@H]8O[C@@H](C)[C@H](O)[C@@H](O)[C@H]8O)[C@@H](O)[C@H]7O)[C@H](O)[C@H]6O[C@@H]6O[C@@H](C)[C@H](O)[C@@H](O)[C@H]6O)CC[C@]5(C)[C@H]4CC[C@]3(C)[C@H]2[C@@H]1C)CO[C@@H]1O[C@H](CO)[C@@H](O)[C@H](O)[C@H]1O [DICHOTOMIN] | 6.23
